# The source made the active and inactive calls. The calls are words filed in the database; no cut-off is given here.
# Key:
# A549 = assay: Antiproliferative activity against human A549 cells measured after 7 days by Celltiter-glo assay; type: functional, cell-based; details: A549, 168 h
# Method in brief: (§1)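 Cells maintained in RPMI1640 with 10% FBS at 37 °C, 5% CO2. Seeded the day before dosing, grown 12 h, then exposed to graded compound concentrations for 7 days. CellTiter-Glo reagent added, 10 min at room temperature, luminescence read. Inhibition % = (1-(RLU compound - RLU blank)/(RLU DMSO - RLU blank))×100. IC50 from nonlinear regression, normalized dose-response fit.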
# CAKI-1 = assay: Antiproliferative activity against human CAKI-1 cells measured after 7 days by Celltiter-glo assay; type: functional, cell-based; details: CAKI-1, 168 h; method in brief: as §1
# MDA-MB-468 [1] = assay: Induction of apoptosis in human MDA-MB-468 cells assessed as viable cells at 2 uM measured after 72 hrs by Annexin V-FITC/propidium iodide staining based flow cytometry (reference value: 95.2%); type: functional
# MDA-MB-468 [2] = assay: Antiproliferative activity against human MDA-MB-468 cells measured after 7 days by Celltiter-glo assay; type: functional, cell-based; details: MDA-MB-468, 168 h; method in brief: as §1
# Ramos = assay: Antiproliferative activity against human Ramos cells measured after 7 days by Celltiter-glo assay; type: functional, cell-based; details: 168 h; method in brief: as §1
# MDA-MB-468 [3] = assay: Induction of DNA damage in human MDA-MB-468 cells at 2 uM measured after 72 hrs by comet assay; type: functional, cell-based
# Method in brief: (§2)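 MDA-MB-468 cells treated for 72 h, harvested and run in a neutral comet assay. Ethidium bromide staining after electrophoresis. About 200 cell images per group analysed with CASP. DNA damage scored as tail intensity (percentage DNA in tail) and olive tail moment. Mean ± SD of three independent experiments.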
# HCC1937 = assay: Antiproliferative activity against human HCC1937 cells measured after 7 days by Celltiter-glo assay; type: functional, cell-based; details: HCC1937, 168 h; method in brief: as §1
# HCT-116 = assay: Antiproliferative activity against human HCT116 cells measured after 7 days by Celltiter-glo assay; type: functional, cell-based; details: HCT-116, 168 h; method in brief: as §1
# MDA-MB-231 = assay: Antiproliferative activity against human MDA-MB-231 cells measured after 7 days by Celltiter-glo assay; type: functional, cell-based; details: MDA-MB-231, 168 h; method in brief: as §1
# MDA-MB-468 [4] = details: Homo sapiens, 2 uM
# MDA-MB-468 [5] = details: Homo sapiens, 2 uM; remark: listed apart in the source
# SW-620 = assay: Antiproliferative activity against human SW620 cells measured after 7 days by Celltiter-glo assay; type: functional, cell-based; details: SW-620, 168 h; method in brief: as §1
# BXPC-3 = assay: Antiproliferative activity against human BxPC3 cells measured after 7 days by Celltiter-glo assay; type: functional, cell-based; details: BXPC-3, 168 h; method in brief: as §1
# DU-145 = assay: Antiproliferative activity against human DU145 cells measured after 7 days by Celltiter-glo assay; type: functional, cell-based; details: DU-145, 168 h; method in brief: as §1
# MDA-MB-468 [6] = details: Homo sapiens, 2 uM; remark: listed apart in the source
# Jurkat = assay: Antiproliferative activity against human Jurkat cells measured after 7 days by Celltiter-glo assay; type: functional, cell-based; details: 168 h; method in brief: as §1
# A2780 = assay: Antiproliferative activity against human A2780 cells measured after 7 days by Celltiter-glo assay; type: functional, cell-based; details: A2780, 168 h; method in brief: as §1
# MDA-MB-468 [7] = assay: Inhibition of PI3K in human MDA-MB-468 cells assessed as reduction in BRCA1 mRNA level at 1 uM by Trizol reagent-based RT-PCR analysis; type: cell-based
# Method in brief: (§3)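 Total RNA from treated MDA-MB-468 cells extracted with TRIzol. BRCA1 or BRCA2 mRNA quantified by real-time PCR with GAPDH as internal control. Results given as fold change relative to the internal control. Mean ± SD of three independent experiments.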
# MDA-MB-468 [8] = assay: Activation of ERK in human MDA-MB-468 cells assessed as increase in ERK autophosphorylation at T202 residue at 1 uM measured after 6 to 72 hrs by Western blot analysis; type: cell-based
# Method in brief: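 MDA-MB-468 cells seeded in six-well plates, incubated overnight, then treated for 6 h, with 1‰ (v/v) DMSO medium as control. Lysates cleared at 4 °C, protein quantified by BCA, resolved by 8-12% SDS-PAGE and transferred to PVDF. Membranes blocked in 5% BSA/TBST, probed with primary antibodies (pERK-Thr202, total ERK, cleaved PARP, β-actin) and HRP secondary. ECL detection, band densitometry.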
# MDA-MB-468 [9] = assay: Induction of apoptosis in human MDA-MB-468 cells assessed as late apoptotic cells at 1 uM measured after 72 hrs by Annexin V-FITC/propidium iodide staining based flow cytometry (reference value: 0.78%); type: functional
# MDA-MB-468 [10] = assay: Inhibition of PI3K in human MDA-MB-468 cells assessed as reduction in pS6 phosphorylation at S240 residue at 1 uM measured after 6 to 72 hrs by Western blot analysis; type: cell-based
# Method in brief: (§4)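 MDA-MB-468 cells seeded overnight, then exposed for 6 h; control medium contained 1‰ DMSO. Lysates run on 8–12% SDS-PAGE and transferred to PVDF. Blots blocked in 5% BSA/TBST and probed for pAKT-Ser473/total AKT or pS6-Ser240/total S6, with β-actin as loading control. HRP secondary with ECL detection; bands quantified by densitometry. Three independent experiments.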
# MDA-MB-468 [11] = assay: Induction of apoptosis in human MDA-MB-468 cells assessed as viable cells at 1 uM measured after 72 hrs by Annexin V-FITC/propidium iodide staining based flow cytometry (reference value: 95.2%); type: functional; details: MDA-MB-468, 72 h, read-out: Activity
# MDA-MB-468 [12] = assay: Antitumor activity against human MDA-MB-468 cells xenografted in BALB/c mouse assessed as tumor growth inhibition at 50 mg/kg, ip administered every 2 days for 34 days and measured at 2 days interval during compound dosing relative to control; type: functional; details: MDA-MB-468, ip, read-out: TGI
# [13] = Toxicity in BALB/c mouse xenografted with human MDA-MB-468 cells assessed as mortality at 50 mg/kg, ip administered every 2 days for 34 days; type: organism-based; details: in vivo
# Method in brief: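 Nude mice bearing subcutaneous right-flank MDA-MB-468 tumours (2 × 10^6 exponential-phase cells implanted). Randomised at about 100 mm³ tumour volume; 6 mice per group. Dosed ip every 2 days for 34 days. Vehicle controls received PBS with 5% DMSO. Body weight and tumour size recorded every 2 days; tumour volume calculated as ab²/2 from caliper diameters.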
# MDA-MB-468 [14] = assay: Induction of apoptosis in human MDA-MB-468 cells assessed as increase in cleaved PARP level at 1 uM […] by Western blot analysis; type: functional, cell-based
# MDA-MB-468 [15] = assay: Inhibition of PI3K in human MDA-MB-468 cells assessed as reduction in AKT phosphorylation at S473 residue at 1 uM measured after 6 to 72 hrs by Western blot analysis; type: cell-based; method in brief: as §4
# [16] = target: Phosphatidylinositol 4,5-bisphosphate 3-kinase catalytic subunit alpha isoform (Homo sapiens, UniProt P42336); assay: Inhibition of PI3Kalpha (unknown origin) using PIP2 as substrate measured after 1 hr by ADP-glo plus luminescence assay
# MDA-MB-468 [17] = assay: Induction of apoptosis in human MDA-MB-468 cells assessed as early apoptotic cells at 1 uM measured after 72 hrs by Annexin V-FITC/propidium iodide staining based flow cytometry (reference value: 3.88%); type: functional
# MDA-MB-468 [18] = assay: Induction of DNA damage in human MDA-MB-468 cells at 1 uM measured after 72 hrs by comet assay; type: functional, cell-based; method in brief: as §2
# MDA-MB-468 [19] = assay: Inhibition of PI3K in human MDA-MB-468 cells assessed as reduction in BRCA2 mRNA level at 1 uM by Trizol reagent-based RT-PCR analysis; type: cell-based; method in brief: as §3
# MDA-MB-468 [20] = assay: Induction of apoptosis in human MDA-MB-468 cells assessed as necrotic cells at 1 uM measured after 72 hrs by Annexin V-FITC/propidium iodide staining based flow cytometry (reference value: 0.13%); type: functional
# [21] = target: Poly [ADP-ribose] polymerase 1 (Homo sapiens, UniProt P09874); assay: Inhibition of recombinant human PARP1 using histone as substrate after 1 hr in presence of biotinylated NAD+ by ELISA
# MDA-MB-468 [22] = assay: Inhibition of PI3K in human MDA-MB-468 cells assessed as increase in gammaH2AX foci formation at 1 uM measured after 72 hrs by DAPI staining based immunofluorescence microscopic analysis; type: cell-based
# Method in brief: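 MDA-MB-468 cells on coverslips given drugs for 72 h. Fixed in 3% formaldehyde, permeabilized with 0.1% Triton X-100, blocked in 10% FBS/PBS, then rabbit anti-γH2AX (Ser139) overnight at 4 °C. Secondary antibody and DAPI stain followed. About 200 cells scored for foci; a cell was positive with more than 5 foci. Three independent experiments.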
# MDA-MB-468 [23] = assay: Inhibition of PI3K in human MDA-MB-468 cells assessed as reduction in RAD51 foci formation at 1 uM measured after 72 hrs by DAPI staining based immunofluorescence microscopic analysis; type: cell-based
# Method in brief: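 RAD51 foci in MDA-MB-468 cells on coverslips after 72 h drug exposure. Cells fixed (3% formaldehyde), permeabilized (0.1% Triton X-100), blocked in 10% FBS/PBS, incubated overnight at 4 °C with rabbit anti-RAD51 polyclonal, then secondary antibody plus DAPI. Foci and percent positive cells (>5 foci per cell) counted from about 200 cells. Mean ± SD of three independent experiments.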
# Homo sapiens = species: Homo sapiens; assay: Selectivity ratio of IC50 for recombinant human PARP1 to IC50 for PI3Kalpha (unknown origin)
# Sequence of Phosphatidylinositol 4,5-bisphosphate 3-kinase catalytic subunit alpha isoform (P42336 whole entry, canonical isoform): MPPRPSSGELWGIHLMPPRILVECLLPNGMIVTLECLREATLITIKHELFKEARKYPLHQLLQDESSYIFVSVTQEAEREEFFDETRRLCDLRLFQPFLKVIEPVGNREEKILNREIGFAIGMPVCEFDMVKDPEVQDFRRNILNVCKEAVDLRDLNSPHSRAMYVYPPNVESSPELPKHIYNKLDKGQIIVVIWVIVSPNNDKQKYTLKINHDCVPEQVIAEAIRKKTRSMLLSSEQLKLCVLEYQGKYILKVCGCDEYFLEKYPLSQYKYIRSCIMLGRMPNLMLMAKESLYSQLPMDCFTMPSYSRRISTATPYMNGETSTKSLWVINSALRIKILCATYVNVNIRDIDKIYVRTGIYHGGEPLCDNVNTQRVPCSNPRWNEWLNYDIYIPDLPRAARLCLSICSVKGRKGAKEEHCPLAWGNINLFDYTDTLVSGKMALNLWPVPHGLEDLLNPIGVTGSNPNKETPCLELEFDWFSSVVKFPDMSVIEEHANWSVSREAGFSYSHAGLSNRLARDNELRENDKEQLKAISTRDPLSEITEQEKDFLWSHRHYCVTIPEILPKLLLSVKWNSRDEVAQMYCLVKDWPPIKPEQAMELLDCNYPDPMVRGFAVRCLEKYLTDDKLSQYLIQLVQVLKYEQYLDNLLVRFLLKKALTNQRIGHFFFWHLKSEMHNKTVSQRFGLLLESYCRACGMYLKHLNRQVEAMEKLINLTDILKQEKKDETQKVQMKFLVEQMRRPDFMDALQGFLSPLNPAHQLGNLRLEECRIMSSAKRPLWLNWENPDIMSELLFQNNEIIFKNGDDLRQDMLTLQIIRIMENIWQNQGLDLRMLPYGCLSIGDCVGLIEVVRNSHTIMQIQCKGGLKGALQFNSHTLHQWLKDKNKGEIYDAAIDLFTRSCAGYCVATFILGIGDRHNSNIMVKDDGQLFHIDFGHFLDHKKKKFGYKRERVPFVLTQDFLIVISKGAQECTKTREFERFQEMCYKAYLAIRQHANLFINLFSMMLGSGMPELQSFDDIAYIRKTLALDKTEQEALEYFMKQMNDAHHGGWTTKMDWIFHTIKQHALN
# Sequence of Poly [ADP-ribose] polymerase 1 (P09874 whole entry): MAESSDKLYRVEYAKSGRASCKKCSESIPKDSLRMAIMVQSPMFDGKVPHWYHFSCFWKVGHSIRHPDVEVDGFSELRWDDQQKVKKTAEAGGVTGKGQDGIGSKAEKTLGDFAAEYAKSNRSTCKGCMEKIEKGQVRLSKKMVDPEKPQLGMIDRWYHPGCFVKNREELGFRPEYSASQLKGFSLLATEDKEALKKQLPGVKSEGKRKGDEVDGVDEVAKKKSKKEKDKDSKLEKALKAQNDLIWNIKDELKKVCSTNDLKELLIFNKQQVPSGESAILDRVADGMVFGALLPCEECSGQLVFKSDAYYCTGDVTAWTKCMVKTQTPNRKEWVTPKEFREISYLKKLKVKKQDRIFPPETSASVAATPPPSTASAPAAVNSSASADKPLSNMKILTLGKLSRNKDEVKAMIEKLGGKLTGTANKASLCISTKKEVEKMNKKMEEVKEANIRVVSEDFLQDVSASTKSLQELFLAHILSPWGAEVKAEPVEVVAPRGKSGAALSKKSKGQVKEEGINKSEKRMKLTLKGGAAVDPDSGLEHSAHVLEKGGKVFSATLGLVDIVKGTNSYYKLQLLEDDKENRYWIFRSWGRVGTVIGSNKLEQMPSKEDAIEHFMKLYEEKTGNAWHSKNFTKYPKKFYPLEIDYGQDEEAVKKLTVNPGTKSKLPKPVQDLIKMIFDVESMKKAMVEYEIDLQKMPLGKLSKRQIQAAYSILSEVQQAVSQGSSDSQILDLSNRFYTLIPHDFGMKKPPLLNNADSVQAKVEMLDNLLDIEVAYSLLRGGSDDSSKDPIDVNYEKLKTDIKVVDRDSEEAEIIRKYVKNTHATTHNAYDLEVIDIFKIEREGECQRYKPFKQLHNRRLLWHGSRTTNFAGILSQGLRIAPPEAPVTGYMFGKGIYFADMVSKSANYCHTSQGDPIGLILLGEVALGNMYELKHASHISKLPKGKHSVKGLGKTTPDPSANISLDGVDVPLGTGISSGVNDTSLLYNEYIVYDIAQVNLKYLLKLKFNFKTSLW
smiles,measurement,setting,value
O=C(c1cc(Cc2n[nH]c(=O)c3ccccc23)ccc1F)N1CCN(C(=O)C2CC2)CC1 [OLAPARIB],IC50,A549,5.37 µM
same,IC50,CAKI-1,7.08 µM
same,Activity,MDA-MB-468 [1],91.5%
same,IC50,MDA-MB-468 [2],13.8 µM
same,IC50,Ramos,3.98 µM
same,Activity,MDA-MB-468 [3],Active
same,IC50,HCC1937,4.57 µM
same,IC50,HCT-116,3.02 µM
same,IC50,MDA-MB-231,18.2 µM
same,inhibition,MDA-MB-468 [4],Active
same,inhibition,MDA-MB-468 [5],Active
same,IC50,SW-620,10.2 µM
same,IC50,BXPC-3,11.7 µM
same,IC50,DU-145,6.31 µM
same,inhibition,MDA-MB-468 [6],Active
same,IC50,Jurkat,1.7 µM
same,IC50,A2780,0.741 µM
Nc1ncc(-c2nc3c(c(N4CCOCC4)n2)CCN(C(=O)c2cc(Cc4n[nH]c(=O)c5ccccc45)ccc2F)C3)cn1,inhibition,MDA-MB-468 [7],Active
same,Activity,MDA-MB-468 [8],Active
same,IC50,MDA-MB-468 [2],2.57 µM
same,Activity,MDA-MB-468 [9],19.4%
same,inhibition,MDA-MB-468 [10],Active
same,viability at 1 µM,MDA-MB-468 [11],65.9%
same,inhibition in vivo at 50 mg/kg,MDA-MB-468 [12],52.7%
same,Activity,[13],Non-Toxic
same,IC50,HCC1937,3.47 µM
same,IC50,HCT-116,1.58 µM
same,IC50,MDA-MB-231,3.55 µM
same,Activity,MDA-MB-468 [14],Active
same,inhibition,MDA-MB-468 [15],Active
same,IC50,[16],0.00479 µM
same,Activity,MDA-MB-468 [17],14.6%
same,Activity,MDA-MB-468 [18],Active
same,inhibition,MDA-MB-468 [19],Active
same,Activity,MDA-MB-468 [20],1.15%
same,IC50,[21],0.00257 µM
same,inhibition,MDA-MB-468 [22],Active
same,inhibition,MDA-MB-468 [23],Active
Nc1ncc(-c2nc(N3CCOCC3)nc(N3CCN(C(=O)c4cc(Cc5n[nH]c(=O)c6ccccc56)ccc4F)CC3)n2)cn1,IC50,[16],0.0912 µM
same,Ratio IC50,Homo sapiens,120
same,IC50,[21],0.000832 µM

# Reference: ChEMBL document CHEMBL4376860, “Discovery of Novel Dual Poly(ADP-ribose)polymerase and Phosphoinositide 3-Kinase Inhibitors as a Promising Strategy for Cancer Therapy” (J Med Chem, 2020)
